Laboratory results as given in ChEMBL document CHEMBL4364272, “Discovery of a Lead Triphenylethanamine Cholesterol Ester Transfer Protein (CETP) Inhibitor” (ACS Med Chem Lett, 2019).
Activity calls are given as the source filed them. The calls are words filed in the database; no cut-off is given here.

Tests used:
[1] = Cmax in telemetered rat at 2.5 mg/kg administered as iv infusion for 5 mins followed by 7.5 mg/kg, iv infusion for 55 mins; format: ADME, organism-based; design: dose 2.5 mg/kg, route intravenous; settings: in vivo
Summary of the method: (§1)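 Rats were telemetered and given a total of 10 mg/kg IV: 2.5 mg/kg infused over 5 min, then 7.5 mg/kg infused over 55 min (n = 7). Mean, systolic and diastolic BP, heart rate and locomotor activity were monitored, and the observed Cmax was recorded.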

[2] = Oral bioavailability in Balb/c mouse at 10 mg/kg measured upto 24 hrs by LC-MS/MS; format: ADME, organism-based; settings: in vivo
Summary of the method: (§2)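 Single IV and oral doses: rat 1 mg/kg IV and 10 mg/kg PO; mouse 5 mg/kg IV and 10 mg/kg PO; monkey 1 mg/kg IV and 5 mg/kg PO. IV vehicle was 10% Cremophor/10% EtOH/80% H2O for rodents and 70% PEG-400/10% EtOH/20% H2O for monkey. Oral vehicle was 15% Miglyol 812/30% Capmul MCM/15% Triacetin/40% Cremophor RH40, or the Cremophor vehicle for rat. Vss, Cl, t1/2 and %F were derived.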

[3] = Half life in cynomolgus monkey at 1 mg/kg, iv or 5 mg/kg, po administered via gavage measured upto 24 hrs by LC-MS/MS; format: ADME, organism-based, Macaca fascicularis; settings: in vivo; summary of the method: as §2
[4] = biological target: T1, Cholesteryl ester transfer protein (Homo sapiens, UniProt P11597); experiment: Inhibition of human recombinant CETP assessed as reduction in [3H]CE/HDL transfer incubated for 4 hrs by scintillation proximity assay
T1 sequence (P11597 whole entry): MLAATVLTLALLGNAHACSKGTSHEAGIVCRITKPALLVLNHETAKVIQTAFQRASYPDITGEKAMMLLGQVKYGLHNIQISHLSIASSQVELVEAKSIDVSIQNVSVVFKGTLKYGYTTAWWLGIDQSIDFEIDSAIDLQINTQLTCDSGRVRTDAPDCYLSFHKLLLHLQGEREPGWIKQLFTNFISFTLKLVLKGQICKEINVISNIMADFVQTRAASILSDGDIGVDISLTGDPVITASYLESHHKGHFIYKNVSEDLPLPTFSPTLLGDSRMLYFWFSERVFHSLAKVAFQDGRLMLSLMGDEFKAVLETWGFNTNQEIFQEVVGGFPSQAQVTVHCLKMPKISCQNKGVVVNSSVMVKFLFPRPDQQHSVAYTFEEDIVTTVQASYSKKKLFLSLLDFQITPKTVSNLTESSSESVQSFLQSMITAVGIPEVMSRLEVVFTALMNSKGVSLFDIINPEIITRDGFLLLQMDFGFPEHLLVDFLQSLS
Summary of the method: (§3)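 CETP activity was measured by scintillation proximity assay and by human whole plasma assay. Each was run in duplicate at six concentrations, and the mean values were used to calculate IC50.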

[5] = biological target: T1, Cholesteryl ester transfer protein; experiment: Inhibition of CETP in human whole plasma assessed as reduction in [3H]-CE/HDL transfer incubated for 2.5 hrs by topcount scintillation counting assay; format: cell-free; summary of the method: as §3
[6] = Cardiac toxicity in telemetered rat assessed as change in systolic blood pressure at 2.5 mg/kg administered as iv infusion for 5 mins followed by 7.5 mg/kg, iv infusion for 55 mins; format: organism-based; settings: in vivo; summary of the method: as §1
[7] = Toxicity in telemetered rat assessed as effect on locomotor activity at 2.5 mg/kg administered as iv infusion for 5 mins followed by 7.5 mg/kg, iv infusion for 55 mins; format: organism-based; settings: in vivo; summary of the method: as §1
[8] = Clearance in Sprague-Dawley rat at 1 mg/kg, iv or 10 mg/kg, po administered via gavage measured upto 24 hrs by LC-MS/MS; format: ADME, organism-based; settings: in vivo; summary of the method: as §2
[9] = Cardiac toxicity in telemetered rat assessed as change in diastolic blood pressure at 2.5 mg/kg administered as iv infusion for 5 mins followed by 7.5 mg/kg, iv infusion for 55 mins; format: organism-based; settings: in vivo; summary of the method: as §1
CYP11B2 = experiment: Effect on CYP11B2 gene expression in human NCI-H295R cells at 10 uM measured after 24 hrs relative to control; format: ADME, cell-based; settings: read-out: FC
Summary of the method: (§4)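 H295R cells were incubated for 24 h with test agent at 10 μM or angiotensin-II at 0.1 μM. CYP11B1 and CYP11B2 mRNA levels were measured and expressed as fold of control.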

[10] = Stability in mouse liver microsomes assessed as parent compound remaining at 50 uM preincubated for 5 to 7 mins followed by NADPH addition and measured 10 mins post-dose by LC-MS/MS; format: ADME, Microsome; settings: read-out: Stability
[11] = Stability in human liver microsomes assessed as parent compound remaining at 50 uM preincubated for 5 to 7 mins followed by NADPH addition and measured 10 mins post-dose by LC-MS/MS; format: ADME, Microsome; settings: read-out: Stability
Mus musculus = experiment: In vivo inhibition of CETP in hCETP/apoB-100 dual transgenic mouse assessed as reduction in [3H]-CE transfer at 0.5 mg/kg, po administered via gavage measured after 2 to 8 hrs by radioactivity based assay; format: functional, organism-based
[12] = Clearance in cynomolgus monkey at 1 mg/kg, iv or 5 mg/kg, po administered via gavage measured upto 24 hrs by LC-MS/MS; format: ADME, organism-based, Macaca fascicularis; settings: in vivo; summary of the method: as §2
[13] = Plasma concentration in hamster at 10 mg/kg, po qd administered for 7 days; format: ADME, organism-based; settings: cricetinae
Summary of the method: (§5)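 Hamsters received 10 mg/kg. Plasma cholesterol profiles were resolved by FPLC to give HDL cholesterol change, and plasma exposure was measured.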

[14] = Oral bioavailability in Sprague-Dawley rat at 10 mg/kg administered via gavage measured upto 24 hrs by LC-MS/MS; format: ADME, organism-based; settings: in vivo; summary of the method: as §2
CYP11B1 = experiment: Effect on CYP11B1 gene expression in human NCI-H295R cells at 10 uM measured after 24 hrs relative to control; format: ADME, cell-based; settings: read-out: FC; summary of the method: as §4
[15] = Oral bioavailability in cynomolgus monkey at 5 mg/kg administered via gavage measured upto 24 hrs by LC-MS/MS; format: ADME, organism-based, Macaca fascicularis; settings: in vivo; summary of the method: as §2
[16] = Volume of distribution at steady state in cynomolgus monkey at 1 mg/kg, iv or 5 mg/kg, po administered via gavage measured upto 24 hrs by LC-MS/MS; format: ADME, organism-based, Macaca fascicularis; settings: in vivo, read-out: Vdss; summary of the method: as §2
[17] = biological target: Voltage-gated inwardly rectifying potassium channel KCNH2 (Homo sapiens, UniProt Q12809); experiment: Inhibition of human ERG expressed in HEK293 cells by flux assay
[18] = Half life in Balb/c mouse at 5 mg/kg, iv or 10 mg/kg, po administered via gavage measured upto 24 hrs by LC-MS/MS; format: ADME, organism-based; settings: in vivo; summary of the method: as §2
[19] = Clearance in Balb/c mouse at 5 mg/kg, iv or 10 mg/kg, po administered via gavage measured upto 24 hrs by LC-MS/MS; format: ADME, organism-based; settings: in vivo; summary of the method: as §2
Hamster = experiment: In vivo inhibition of CETP in hamster assessed as increase in HDL cholesterol at 10 mg/kg, po qd administered for 7 days measured 6 hrs post-dose on every other day by FPLC analysis relative to control; format: functional; settings: Cricetinae; summary of the method: as §5
[20] = Half life in Sprague-Dawley rat at 1 mg/kg, iv or 10 mg/kg, po administered via gavage measured upto 24 hrs by LC-MS/MS; format: ADME, organism-based; settings: in vivo; summary of the method: as §2
[21] = biological target: T2, Cholesteryl ester transfer protein (Homo sapiens) (UniProt P11597); experiment: Potency index, ratio of torcetrapib IC50 to test compound IC50 for inhibition of CETP in human whole plasma; format: cell-free
T2 sequence (whole entry): T1 sequence (P11597 whole entry)

[22] = Cardiac toxicity in telemetered rat assessed as change in heart rate at 2.5 mg/kg administered as iv infusion for 5 mins followed by 7.5 mg/kg, iv infusion for 55 mins; format: organism-based; settings: in vivo; summary of the method: as §1
[23] = Volume of distribution at steady state in Balb/c mouse at 5 mg/kg, iv or 10 mg/kg, po administered via gavage measured upto 24 hrs by LC-MS/MS; format: ADME, organism-based; settings: in vivo, read-out: Vdss; summary of the method: as §2
[24] = Volume of distribution at steady state in Sprague-Dawley rat at 1 mg/kg, iv or 10 mg/kg, po administered via gavage measured upto 24 hrs by LC-MS/MS; format: ADME, organism-based; settings: in vivo, read-out: Vdss; summary of the method: as §2

Sequence of Voltage-gated inwardly rectifying potassium channel KCNH2 (Q12809 whole entry): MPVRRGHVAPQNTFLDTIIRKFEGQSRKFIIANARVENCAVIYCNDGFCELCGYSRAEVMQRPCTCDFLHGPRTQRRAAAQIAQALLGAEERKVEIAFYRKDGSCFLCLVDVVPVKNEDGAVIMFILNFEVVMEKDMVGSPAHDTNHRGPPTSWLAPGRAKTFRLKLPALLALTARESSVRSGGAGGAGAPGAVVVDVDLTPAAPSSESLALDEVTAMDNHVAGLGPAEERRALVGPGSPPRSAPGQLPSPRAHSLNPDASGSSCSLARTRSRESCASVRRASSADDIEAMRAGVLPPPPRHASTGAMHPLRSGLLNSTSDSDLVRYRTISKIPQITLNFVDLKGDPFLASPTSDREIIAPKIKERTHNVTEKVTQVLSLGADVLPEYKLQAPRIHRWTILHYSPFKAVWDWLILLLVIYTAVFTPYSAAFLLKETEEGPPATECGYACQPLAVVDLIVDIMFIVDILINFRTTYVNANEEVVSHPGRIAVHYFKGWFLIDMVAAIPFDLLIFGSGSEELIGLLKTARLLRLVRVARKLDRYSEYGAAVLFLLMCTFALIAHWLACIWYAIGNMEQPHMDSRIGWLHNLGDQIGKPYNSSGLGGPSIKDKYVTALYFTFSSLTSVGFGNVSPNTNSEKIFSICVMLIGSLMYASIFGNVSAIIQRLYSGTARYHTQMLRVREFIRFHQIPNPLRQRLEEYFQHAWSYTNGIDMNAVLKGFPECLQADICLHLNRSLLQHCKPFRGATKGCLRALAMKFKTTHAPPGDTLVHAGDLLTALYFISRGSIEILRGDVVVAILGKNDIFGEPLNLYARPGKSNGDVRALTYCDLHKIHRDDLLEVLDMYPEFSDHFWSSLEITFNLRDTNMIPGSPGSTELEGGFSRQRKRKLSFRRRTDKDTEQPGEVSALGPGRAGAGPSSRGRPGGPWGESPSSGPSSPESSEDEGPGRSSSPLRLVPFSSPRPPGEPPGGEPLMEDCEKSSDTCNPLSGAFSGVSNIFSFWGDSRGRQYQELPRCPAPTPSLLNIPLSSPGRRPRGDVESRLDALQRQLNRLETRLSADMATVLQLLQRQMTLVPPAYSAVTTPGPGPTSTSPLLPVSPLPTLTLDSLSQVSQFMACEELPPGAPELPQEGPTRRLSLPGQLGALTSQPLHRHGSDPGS

- bioavailability [2]: 18%
- half-life [3]: 2.88 days
- IC50 [4]: 2 nM
- IC50 [5]: 62 nM
- clearance [8]: 2.9 mL/min/kg
- fold induction at 24 h, 10 µM (CYP11B2): 0.9 to 2.1
- remaining at 10 min, 50 µM [10]: 100%
- remaining at 10 min, 50 µM [11]: 100%
- clearance [12]: 0.7 mL/min/kg
- concentration at 168 h [13]: 900 nM
- bioavailability [14]: 39%
- fold induction at 24 h, 10 µM (CYP11B1): 1.3
- bioavailability [15]: 27%
- Vd [16]: 3.7 L/kg
- half-life [18]: 300 min
- clearance [19]: 1.9 mL/min/kg
- half-life [20]: 1500 min
- Ratio IC50 [21]: 2
- Vd [23]: 0.4 L/kg
- Vd [24]: 1.5 L/kg
SMILES: NC(C(=O)N[C@@](Cc1ccccc1)(c1cc(F)cc(OC(F)(F)C(F)F)c1)c1ccc(F)c(OC2CC2)c1)C(O)(C(F)(F)F)C(F)(F)F (stereo partly drawn)
- Cmax [1]: 23.5 µM
- Activity [6]: Non-Toxic
- Activity [7]: Non-Toxic
- Activity [9]: Non-Toxic
- inhibition (Mus musculus): Active
- IC50 [17]: > 80 µM
- inhibition in vivo at 10 mg/kg (Hamster): 32%
- Activity [22]: Non-Toxic
